Assay results as given in ChEMBL document CHEMBL3085714 (J Med Chem, 2013).

Tests used:
Liver microsome [1] = test: Metabolic stability in female human liver microsomes; assay type: ADME
In short: (§1)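 Pooled liver microsomes, male and female, from rat and human were incubated separately. Time–concentration profiles of metabolite formation were followed by LC-MS. Incubations were run in triplicate and reported as mean ± SEM.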

Liver microsome [2] = test: Metabolic stability in male human liver microsomes; assay type: ADME; in short: as §1
Liver microsome [3] = test: Metabolic stability in female rat liver microsomes; assay type: ADME; in short: as §1
Liver microsome [4] = test: Metabolic stability in male rat liver microsomes; assay type: ADME; in short: as §1
[5] = Metabolic stability in human/rat liver microsomes at 1 mg/ml after 180 mins by LC/MS analysis; assay type: ADME, Microsome; conditions: read-out: Stability
In short: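 Rat and human liver microsomes were incubated with microsomal protein standardized to 1 mg/mL. Aliquots were withdrawn immediately after reaction start and at 10, 20, 40, 60, 120 and 180 min, then analysed by LC-MS.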

[6] = target: T1, Mitogen-activated protein kinase 14 (Homo sapiens, UniProt Q16539); test: Competitive inhibition of p38alpha MAP kinase (unknown origin) in presence of 100 uM ATP
T1 sequence (Q16539 whole entry): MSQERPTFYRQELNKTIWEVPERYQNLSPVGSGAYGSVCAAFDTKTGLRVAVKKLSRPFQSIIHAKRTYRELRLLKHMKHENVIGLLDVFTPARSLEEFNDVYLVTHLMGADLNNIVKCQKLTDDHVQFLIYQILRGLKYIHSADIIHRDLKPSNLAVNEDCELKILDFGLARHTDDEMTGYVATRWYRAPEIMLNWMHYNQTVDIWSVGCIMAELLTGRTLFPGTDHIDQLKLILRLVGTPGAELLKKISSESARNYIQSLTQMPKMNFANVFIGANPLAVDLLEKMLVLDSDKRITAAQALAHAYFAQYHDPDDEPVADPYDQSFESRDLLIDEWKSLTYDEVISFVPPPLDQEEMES

[7] = target: T1, Mitogen-activated protein kinase 14; test: Inhibition of p38alpha MAP kinase in human whole blood assessed as inhibition of LPS-induced TNFalpha release by ELISA
[8] = target: T1, Mitogen-activated protein kinase 14; test: Competitive inhibition of p38alpha MAP kinase (unknown origin) at 10 uM in presence of 100 uM ATP
[9] = target: T1, Mitogen-activated protein kinase 14; test: Inhibition of p38alpha MAP kinase in human whole blood assessed as inhibition of LPS-induced TNFalpha release at 100 uM by ELISA
Mus musculus [10] = species: Mus musculus; test: Metabolic stability in C57BL/6 mouse assessed as M-734 metabolite level in blood after 72 hrs by LC-MS/MS analysis; assay type: ADME, organism-based
Mus musculus [11] = species: Mus musculus; test: Metabolic stability in C57BL/6 mouse assessed as M-732 metabolite level in blood after 72 hrs by LC-MS/MS analysis; assay type: ADME, organism-based
Mus musculus [12] = species: Mus musculus; test: Metabolic stability in C57BL/6 mouse assessed as M-605 metabolite level in blood after 72 hrs by LC-MS/MS analysis; assay type: ADME, organism-based
Mus musculus [13] = species: Mus musculus; test: Metabolic stability in C57BL/6 mouse assessed as M-603 metabolite level in blood after 72 hrs by LC-MS/MS analysis; assay type: ADME, organism-based
Mus musculus [14] = test: Terminal elimination rate in C57BL/6 mouse at 10 mg/kg, po; assay type: ADME, organism-based; parameters: dose 10 mg/kg, route oral; conditions: in vivo
[15] = AUC (0 to infinity) in C57BL/6 mouse at 10 mg/kg, po; assay type: ADME, organism-based; parameters: time infinity, dose 10 mg/kg, route oral; conditions: plasma
In short: (§2)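 Male Black 6 C57 mice were dosed orally at 10 mg/kg. Plasma was sampled for up to 72 h postdose. Parent drug was quantified by LC-MS/MS after derivatization with 4-pyridinylboronic acid (70 °C, 40 min). Parameters came from noncompartmental analysis of mean plasma concentration–time profiles.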

[16] = AUC (0 to t) in C57BL/6 mouse at 10 mg/kg, po; assay type: ADME, organism-based; parameters: dose 10 mg/kg, route oral; conditions: plasma; in short: as §2
Mus musculus [17] = test: Half life in C57BL/6 mouse at 10 mg/kg, po; assay type: ADME, organism-based; parameters: dose 10 mg/kg, route oral; conditions: in vivo; in short: as §2
[18] = Tmax in C57BL/6 mouse at 10 mg/kg, po; assay type: ADME, organism-based; parameters: dose 10 mg/kg, route oral; conditions: in vivo
[19] = Cmax in C57BL/6 mouse at 10 mg/kg, po; assay type: ADME, organism-based; parameters: dose 10 mg/kg, route oral; conditions: in vivo; in short: as §2

Row | SMILES | IC50 [6] [nM] | IC50 [7] [nM] | also measured
1 | O=C1c2ccccc2CCc2cc(Nc3ccc(F)cc3F)ccc21 | 95 | 1910 | Stability (Liver microsome [1]): Unstable; Stability (Liver microsome [2]): Unstable; Stability (Liver microsome [3]): Unstable; Stability (Liver microsome [4]): Unstable; remaining at 3 h [5]: 43%
2 | O=C(Nc1cccc(Nc2ccc3c(c2)OCc2c(OCCN4CCOCC4)cccc2C3=O)c1)c1ccoc1 | 25 | 51400 | –
3 | O=C1c2ccc(Nc3ccc(F)cc3F)cc2CCc2ccc(OCCCO)cc21 | 13 | – | remaining at 3 h [5]: 90%
4 | Nc1ccc2c(c1)C(=O)c1ccc(Nc3ccc(F)cc3N)cc1OC2 | 151 | 1170 | –
5 | CC1(C)OC[C@@H](COc2ccc3c(c2)C(=O)c2ccc(Nc4ccc(F)cc4F)cc2OC3)O1 | 207 | 1440 | –
6 | O=C1c2cc(NCCN3CCOCC3)ccc2COc2cc(Nc3ccc(F)cc3F)ccc21 | 28 | 1100 | –
7 | O=C1c2cc(OCCC3CCCCC3)ccc2COc2cc(Nc3ccc(F)cc3F)ccc21 | – | 18600 | inhibition [8]: 41.3%
8 | O=C1c2ccc(Nc3ccc(F)cc3F)cc2OCc2c(OC[C@@H](O)CO)cccc21 | 25 | 90400 | –
9 | COc1cccc2c1COc1cc(Nc3ccc(F)cc3F)ccc1C2=O | 63 | – | inhibition [9]: 44.7%
10 | CCN(CC)CCOc1ccc2c(c1)C(=O)c1ccc(Nc3ccc(F)cc3F)cc1OC2 | 101 | 1060 | –
11 | O=C1c2cc(O)ccc2COc2cc(Nc3ccc(F)cc3F)ccc21 | 122 | 1850 | –
12 | O=C1c2ccccc2COc2cc(Nc3ccc(F)cc3F)ccc21 | – | 22000 | –
13 | Cc1cc(F)c(NC(=O)c2ccsc2)cc1Nc1ccc2c(c1)OCc1ccc(OC[C@H]3COC(C)(C)O3)cc1C2=O | 1.8 | 287 | –
14 | CC1(C)OC[C@@H](COc2ccc3c(c2)COc2cc(Nc4ccc(F)cc4F)ccc2C3=O)O1 | 665 | 91200 | –
15 | O=C(Nc1cc(Nc2ccc3c(c2)OCc2cc(OCCN4CCOCC4)ccc2C3=O)ccc1F)c1ccccc1 | 17 | – | inhibition [9]: 36%
16 | O=C1c2cc(OCCCO)ccc2COc2cc(Nc3ccc(F)cc3F)ccc21 | 8 | 631 | –
17 | O=C1c2cc(OC[C@@H](O)CO)ccc2COc2cc(Nc3ccc(F)cc3F)ccc21 | 61 | 591 | –
18 | O=C1c2ccc(Nc3ccc(F)cc3F)cc2CCc2ccc(O)cc21 | 49 | 1250 | remaining at 3 h [5]: 70%
19 | Nc1ccc2c(c1)C(=O)c1ccc(Oc3ccc(F)cc3F)cc1OC2 | 763 | – | –
20 | Cc1cc(F)c(NC(=O)c2ccsc2)cc1Nc1ccc2c(c1)OCc1ccc(OCCN3CCOCC3)cc1C2=O | 1.7 | 148 | –
21 | CC1(C)OC[C@H](COc2ccc3c(c2)C(=O)c2ccc(Nc4ccc(F)cc4F)cc2OC3)O1 | 48 | 1300 | –
22 | O=C1c2ccc(OCCN3CCOCC3)cc2COc2cc(Nc3ccc(F)cc3F)ccc21 | 33 | 71800 | –

Row | SMILES | IC50 [6] [nM] | IC50 [7] [nM] | also measured
23 | O=C1c2cc(OCCN3CCOCC3)ccc2COc2cc(Nc3ccc(F)cc3F)ccc21 | 21 | 429 | –
24 | CC1(C)OC[C@@H](CCOc2ccc3c(c2)COc2cc(Nc4ccc(F)cc4F)ccc2C3=O)O1 | 516 | – | –
25 | CC1(C)OC[C@@H](COc2cccc3c2COc2cc(Nc4ccc(F)cc4F)ccc2C3=O)O1 | 563 | – | inhibition [9]: 48.6%
26 | Nc1cc(F)ccc1Nc1ccc2c(c1)OCc1cc(OCCN3CCOCC3)ccc1C2=O | 41 | 94800 | –
27 | COc1ccc2c(c1)COc1cc(Nc3ccc(F)cc3F)ccc1C2=O | 218 | – | –
28 | Nc1cccc(Nc2ccc3c(c2)OCc2ccc(N)cc2C3=O)c1 | 651 | 2430 | –
29 | Nc1ccc2c(c1)C(=O)c1ccc(Nc3ccc(F)cc3F)cc1OC2 | 43 | 1940 | –
30 | O=c1c2ccccc2ccc2cc(Nc3ccc(F)cc3F)ccc12 | 4200 | – | –
31 | COc1ccc2c(c1)C(=O)c1ccc(Nc3ccc(F)cc3F)cc1CC2 | 44 | 1650 | remaining at 3 h [5]: 85%
32 | O=C1c2cc(OCCC3CCOCC3)ccc2COc2cc(Nc3ccc(F)cc3F)ccc21 | 79 | 364 | –
33 | Cc1ccccc1Nc1ccc2c(c1)OCc1cc(OCCN3CCOCC3)ccc1C2=O | 85 | – | inhibition [9]: 30.3%
34 | O=C1c2ccc(Nc3ccc(F)cc3F)cc2CCc2ccc(OC[C@@H](O)CO)cc21 | – | – | remaining at 3 h [5]: 100%
35 | CN(C)CCOc1ccc2c(c1)COc1cc(Nc3ccc(F)cc3F)ccc1C2=O | 53 | 38100 | –
36 | O=C(Nc1ccc(F)c(Nc2ccc3c(c2)OCc2ccc(OCCN4CCOCC4)cc2C3=O)c1)c1ccccc1 | 3 | 1560 | –
37 | Nc1ccc2c(c1)C(=O)c1ccc(Nc3ccccc3F)cc1OC2 | 111 | 4540 | –
38 | O=C1c2ccc(Nc3ccc(F)cc3F)cc2OCc2c(OC[C@H](O)CO)cccc21 | 42 | – | inhibition [9]: 48.5%
39 | Nc1cccc(Nc2ccc3c(c2)OCc2ccc(OCCN4CCOCC4)cc2C3=O)c1 | 146 | 684 | –
40 | Nc1ccc2c(c1)C(=O)c1ccc(Nc3ccc(F)cc3)cc1OC2 | 103 | 5700 | –
41 | Cc1cc(F)ccc1Nc1ccc2c(c1)OCc1cc(OCCN3CCOCC3)ccc1C2=O | 160 | – | –
42 | O=C1c2ccc(OCCC3CCOCC3)cc2COc2cc(Nc3ccc(F)cc3F)ccc21 | 557 | – | –
43 | O=C1c2ccc(Nc3ccc(F)cc3F)cc2CCc2ccc(OCCO)cc21 | 19 | 583 | remaining at 3 h [5]: 86%
44 | O=C1c2ccc(Nc3ccc(F)cc3F)cc2OCc2c(OCCN3CCOCC3)cccc21 | 34 | – | inhibition [9]: 32.2%

Row | SMILES | IC50 [6] [nM] | IC50 [7] [nM] | also measured
45 | O=C(Nc1ccc(F)c(Nc2ccc3c(c2)OCc2c(OCCN4CCOCC4)cccc2C3=O)c1)c1ccccc1 | 10 | – | inhibition [9]: 39%
46 | O=C1c2cc(OC[C@H](O)CO)ccc2COc2cc(Nc3ccc(F)cc3F)ccc21 | 14 | 233 | Stability (Mus musculus [10]): Unstable; Stability (Mus musculus [11]): Unstable; Stability (Mus musculus [12]): Unstable; Stability (Mus musculus [13]): Unstable; Kel (Mus musculus [14]): 0.0243 h⁻¹; AUC(0-inf) [15]: 6990 ng·h/mL; AUC(0-t) [16]: 6590 ng·h/mL; t1/2 (Mus musculus [17]): 3.95 h; Tmax [18]: 1 h; Cmax [19]: 627 ng/mL
47 | O=C1c2ccc(OCC[C@@H](O)CO)cc2COc2cc(Nc3ccc(F)cc3F)ccc21 | 21 | 37900 | –
48 | O=C1c2cc(OCCO)ccc2COc2cc(Nc3ccc(F)cc3F)ccc21 | 20 | 588 | –
49 | COc1ccc2c(c1)COc1cc(Nc3ccccc3N)ccc1C2=O | 132 | 71800 | –
50 | Nc1cc(F)ccc1Nc1ccc2c(c1)OCc1c(OCCN3CCOCC3)cccc1C2=O | 72 | – | inhibition [9]: 38.8%
51 | Nc1ccccc1Nc1ccc2c(c1)OCc1ccc(OCCN3CCOCC3)cc1C2=O | 107 | 490 | –
52 | O=C1c2ccc(Nc3ccc(F)cc3F)cc2OCc2c(OCCC3CCOCC3)cccc21 | 571 | – | –
53 | COc1ccc2c(c1)C(=O)c1ccc(Nc3ccc(F)cc3F)cc1OC2 | 115 | 4710 | –
54 | Nc1ccc2c(c1)C(=O)c1ccc(Nc3cc(F)c(F)cc3F)cc1OC2 | 74 | 7810 | –
55 | O=C1c2ccc(Nc3ccc(F)cc3F)cc2OCc2cccc(OC[C@H](O)CO)c21 | > 10000 | – | –
56 | COc1cccc2c1COc1cc(Nc3ccccc3N)ccc1C2=O | 94 | – | –
57 | O=C1c2cc(NCCN3CCOCC3)ccc2COc2cc(Oc3ccc(F)cc3F)ccc21 | 819 | – | –
58 | O=C1c2ccc(OC[C@@H](O)CO)cc2COc2cc(Nc3ccc(F)cc3F)ccc21 | 27 | 28200 | –
59 | COc1cccc2c1C(=O)c1ccc(Nc3ccc(F)cc3F)cc1OC2 | 280 | – | –
60 | O=C1c2ccc(Nc3ccc(F)cc3F)cc2OCc2cccc(OC[C@@H](O)CO)c21 | > 10000 | – | –
61 | Nc1ccc2c(c1)C(=O)c1ccc(Nc3ccccc3N)cc1OC2 | 205 | 683 | –
62 | CC1(C)OC[C@H](COc2cccc3c2COc2cc(Nc4ccc(F)cc4F)ccc2C3=O)O1 | 481 | – | inhibition [9]: 42.4%
63 | Nc1ccccc1Nc1ccc2c(c1)OCc1cc(OCCN3CCOCC3)ccc1C2=O | 147 | 58700 | –
64 | CC(=O)OCCOc1ccc2c(c1)C(=O)c1ccc(Nc3ccc(F)cc3F)cc1OC2 | 22 | – | –
65 | COc1cccc2c1COc1cc(Nc3ccc(F)cc3N)ccc1C2=O | 87 | – | –
